Sampled rows, rich in hits. Any-hit rate of the full collection: about 9.6%.
TNAP act hiacc = TNAP (human) activation, high acceptor; P05186; purified TNAP, CDP-star luminescence, 1 M DEA, 30 min; hits give high values; 0 = EDTA background, 1 = DMSO-only activity; activation factor at 20 µM; 200,000 tested, under 10 active; AID 1136;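 active = activation factor at least 2 at 20 µM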
Target sequence (P05186 whole entry, looked up): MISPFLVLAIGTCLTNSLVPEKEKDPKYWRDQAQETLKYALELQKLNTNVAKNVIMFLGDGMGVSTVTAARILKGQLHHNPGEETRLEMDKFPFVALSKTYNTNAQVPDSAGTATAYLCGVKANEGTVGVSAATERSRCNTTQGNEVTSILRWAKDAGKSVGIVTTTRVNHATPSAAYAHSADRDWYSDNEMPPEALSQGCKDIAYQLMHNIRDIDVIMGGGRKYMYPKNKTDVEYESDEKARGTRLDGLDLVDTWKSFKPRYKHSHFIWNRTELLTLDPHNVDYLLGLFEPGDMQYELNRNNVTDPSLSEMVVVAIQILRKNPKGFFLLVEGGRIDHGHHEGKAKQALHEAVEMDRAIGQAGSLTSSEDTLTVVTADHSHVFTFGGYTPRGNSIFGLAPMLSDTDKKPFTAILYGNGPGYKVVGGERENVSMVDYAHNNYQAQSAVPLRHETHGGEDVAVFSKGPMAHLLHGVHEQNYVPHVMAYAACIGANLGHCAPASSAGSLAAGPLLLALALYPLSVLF
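Control set: EDTA negative control, DMSO positive control / Assay system: human TNAP / Quantity: TNAP 1/800 final / Evaluation: TNAP activation factor scaled between EDTA and DMSO control wells / Measured by: luminescent substrate turnover signal / Compound dosing: one dose, 20 µM / Times: 30 min enzyme reaction at room temperature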
TNAP inh no acc = inhibitors of human TNAP without phosphate acceptor | P05186 | inhibition, % at 20 µM | 200,000 tested, 0.26% active | purified TNAP, CDP-star luminescence, 30 min;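 active = tissue-nonspecific alkaline phosphatase inhibition above about 50% at 20 µM in the single-dose screen, limit read from the data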;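 note: 0% = DMSO negative control and 100% = EDTA positive control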
L major viab = Leishmania major promastigote growth inhibition; Leishmania major promastigotes, resazurin fluorescence viability; inhibition, % at 10 µM; 200,000 tested, 9% active; AID 1063; in the data active = inhibition above about 50%;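 note: promastigotes grown with compound for 44 hours at 28 °C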
PTEN del growth = PTEN-deleted cell growth suppression | HCT116 PTEN-null viability, CellTiter-Glo, 60 h; hits give low values | viability, % at 10 µM | 140,000 tested, 1.2% active;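 active = viability at or below a set limit, 4 SD under the median of all tested compounds, cut at about 3.7% in these data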;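 note: PTEN knockout HCT116 line with beta catenin targeted HCT116 as companion control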
HCT116 bCat-KO = beta-catenin-lacking colon tumor cell growth suppression; HCT116 beta-catenin knockout viability, CellTiter-Glo, 60 h; hits give low values; viability, % at 10 µM; 140,000 tested, 1.5% active;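 active = viability at or under a set limit, the compound median less 4 SD, cut at about 6% in these data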;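 note: 0% = Hyamine 1622 control at 20 µM and 100% = untreated cell control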
TNAP inh hiacc = blocks human TNAP under high phosphate acceptor concentration. P05186. purified TNAP, CDP-star luminescence, 1 M DEA. inhibition, % at 20 µM. 200,000 tested, 0.03% active;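 active = over 50% inhibition of tissue-nonspecific alkaline phosphatase at 20 µM in the single-dose screen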;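 note: plate controls were DMSO wells for no effect and EDTA-quenched wells as full inhibition for full effect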
The depositor's hits bear a star; · = no result given.

SMILES	TNAP act hiacc	TNAP inh no acc	L major viab	PTEN del growth	HCT116 bCat-KO	TNAP inh hiacc
Cc1ccccc1-c1oc(C)c(C)[n+]1[O-]	1	-13	-3	·	·	-4
COc1ccc(F)cc1C(=O)C1CCCN(Cc2cccn2-c2cccnc2)C1 (stereo unspecified)	1	2	74*	·	·	5
OC(CNCc1ccco1)Cn1c2ccc(Br)cc2c2cc(Br)ccc21 (stereo unspecified)	1	1	10	1.7*	2.1*	-2
Cc1nc(NC(=O)COC(=O)c2ccc(S(=O)(=O)N3CCc4ccccc4C3)cc2)c(Cl)cc1Cl	1	-6	-2	·	·	-4
C#CCNC(=O)C1=C[C@@H](c2csc3ccccc23)C[C@@H](OCc2ccc(CO)cc2)O1	1	-3	20	·	·	-2
CC(CCc1ccccc1)NC(=O)CSc1ccccc1 (stereo unspecified)	1	-1	52*	95	93	-3
Cc1ccnc(NC(c2ccsc2)c2ccc3ccc(C)nc3c2O)c1 (stereo unspecified)	1.1	-56	5	·	·	-12
CCOc1cccc(/C=N/NC(=O)c2cc(-c3cccn3C)n[nH]2)c1O	1	-170	98*	·	·	-2
O=S(=O)(c1ccc(Cl)cc1)N1CCN(Cc2ccc(O)c3ncccc23)CC1	1	-33	98*	·	·	-1
CCC(C)(C)n1nnnc1C(C(C)C)N(Cc1cccnc1)Cc1ccco1 (stereo unspecified)	1.1	-10	45	·	·	-7
Cc1cccc(C)c1NC(=S)NC(=O)CCc1ccccc1	1	-1	93*	55	64	-4
CCn1c(NCc2ccc3c(c2)OCO3)nc2ccccc21	1	3	78*	67	78	-2
CN1/C(=C\C(=S)Nc2ccccc2)C(C)(C)c2ccccc21	0.9	17	42	·	·	8
COc1cc(OC)cc(C(=O)/C=C2\Sc3ccccc3N2C)c1	1	-15	3	·	·	-3
CC1CCCCN1C/C=C/c1ccccc1[N+](=O)[O-] (stereo unspecified)	1.1	-14	85*	102	95	-8
COc1ccc2[nH]c(=O)c(CN(Cc3ccco3)C(c3nnnn3Cc3ccccc3)C(C)C)cc2c1 (stereo unspecified)	1.1	-12	47	3.1*	6	-9
CCOC(=O)C1CCCN(c2oc(-c3ccc(OC)cc3)nc2C#N)C1 (stereo unspecified)	1	-2	27	·	·	-1
O=C(CCC1CCCN(C(=O)c2ccsc2)C1)NCc1ccc(F)c(F)c1 (stereo unspecified)	1.1	-13	3	·	·	-10
Nc1ccccc1C(=O)/C=C/c1ccc2c(c1)OCO2	0.9	0	58*	5	11	6
CC1(C(=O)NCc2ccccc2)Oc2ccccc2NC1=O (stereo unspecified)	1	-13	0	96	95	-3
Cc1onc(-c2c(F)cccc2Cl)c1C(=O)N1CCc2ccccc2C1	1	-5	100*	89	91	-5
COc1ccc(OC)c(C(=O)c2ccc(C(=O)c3cc(OC)ccc3OC)cc2)c1	1.1	-2	-2	94	89	-6
COc1ccc(OC)c(C2C=C(C34CC5CC(CC(C5)C3)C4)NC(=S)N2)c1 (stereo unspecified)	0.9	10	99*	36	37	6
Cc1ccc(NC(=O)c2cccc(S(=O)(=O)N(C)c3ccccc3)c2)cc1S(=O)(=O)N1CCOCC1	1	-6	98*	63	60	2
CCNC(=S)N/N=C(\C)c1ccc(N2CCOCC2)cc1	1	6	-4	95	102	-2
SMILES	TNAP act hiacc	TNAP inh no acc	L major viab	PTEN del growth	HCT116 bCat-KO	TNAP inh hiacc
CCn1cc(CNC(=O)c2cccc([N+](=O)[O-])c2)cn1	1	-10	89*	101	91	-4
COc1ccc(-c2cc(-c3ccc(OC)c(OC)c3)n[nH]2)c(O)c1	1.1	-34	99*	32	26	-7
Cn1cccc1/C=N/NC(=O)c1cc(-c2cccs2)nc2ccccc12	1	-4	56*	27	29	-3
Cc1ccc2cc(C#N)c(SCc3nnc(-c4ccccc4[N+](=O)[O-])o3)nc2c1	1	-3	33	1.2*	1.4*	4
Cc1cc(C)nc(/N=C2\NC(=O)CC(C(=O)O)N2c2ccc(C)c(C)c2)n1 (stereo unspecified)	1.1	-12	-3	·	·	-8
Cc1cccc(C)c1NC(=S)N(Cc1ccccc1)Cc1cccs1	1	-19	58*	·	·	-3
Clc1nc(-c2ccccc2)cc(-c2ccccc2)n1	1	-16	-3	70	83	-5
COc1ccc(-n2c(C)cc(/C=C3\C(=O)NN(c4ccccc4)C3=O)c2C)cc1	0.9	0	-1	79	82	9
CN1CCN(S(=O)(=O)c2cccc(C(=O)Nc3sc4c(c3-c3nc5ccccc5[nH]3)CCCC4)c2)CC1	1	-22	98*	27	48	-2
O=C(CNC(=O)c1ccccc1Cl)OC1CCOC1=O (stereo unspecified)	1	-4	-6	·	·	1
Cc1ccc(-c2nc3cc(Cl)ccc3o2)cc1	1	2	-4	92	94	-1
CC(O)CC(C(=O)NNc1ccccc1)C(=O)NNc1ccccc1 (stereo unspecified)	1	-13	63*	·	·	-3
CCCNC(=O)OCC12CC3CC(CC(C3)C1)C2	1	-7	9	92	84	-1
C/C(N)=C(/C#N)C(=O)COC(=O)CC12CC3CC(CC(C3)C1)C2	1	-5	97*	79	71	-1
CC(=O)OCCCNc1cc(Sc2ccc(C)cc2)c2nonc2c1[N+](=O)[O-]	0.9	6	6	3.8*	3.6*	6
CCN1c2ccccc2N(C)C1(C)c1ccccc1 (stereo unspecified)	1	-4	99*	8	14	4
Cc1onc(-c2c(Cl)cccc2Cl)c1C(=O)c1c[nH]c(C(=O)NCCCN2CCOCC2)c1	1	1	-1	103	94	-5
O=c1[nH]c(CN2CCN(S(=O)(=O)c3cccs3)CC2)nc2c(Br)cc(Br)cc12	1.1	-11	11	·	·	-6
O=C1CSC(c2ccccc2F)N1c1cc(Cl)ccc1O (stereo unspecified)	1	-8	1	67	78	-4
COc1ccccc1NS(=O)(=O)c1cc(NC(=O)c2ccco2)ccc1N1CCOCC1	1	-11	100*	·	·	-3
NS(=O)(=O)c1ccc(CNC(=O)/C=C/c2ccccc2[N+](=O)[O-])cc1	1	62*	-3	·	·	4
COc1ccc(C2CC(c3ccccc3)=NN2C(=O)COC(=O)c2cc(S(=O)(=O)N3CCOCC3)ccc2F)cc1 (stereo unspecified)	1	-15	27	85	83	-3
CCCCc1ccc(/C=C2\C(=O)ON=C2c2ccccc2)s1	1	-9	-4	89	99	0
CCC(C(=O)NC1CCCCC1)N(Cc1cccs1)C(=O)c1snc(C(N)=O)c1N (stereo unspecified)	1	-2	12	·	·	2
